Source: PubChem (Sanford-Burnham Center for Chemical Genomics)
aDG glyco act = increases alpha dystroglycan glycosylation; Pro5-aDG cells, alpha-DG glycosylation AlphaScreen (IIH6); 0% Pro5, 100% B10-LARGE cell signal; activation, % at 10 µM; 0.22% of 360,000 active;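 active = activation of at least 8% versus controls, or a plate z-score of at least 8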;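 note: Pro5 are CHO cells carrying HIG-tagged alpha-DG that lacks glycosylation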
NR1D1 modulator = modulators of human Rev-erb alpha DNA binding. Rev-erbα–FITC-DNA binding, fluorescence polarization, 90 min. P20393. activity, % at 10 µM. 0.79% of 370,000 active;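 active = activity above about 14%, limit read from the data; passing the limit was not always enough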;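 note: 0% = DMSO wells with 35 nM protein and 100% = DMSO wells with 750 nM protein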
Target sequence (P20393 whole entry, looked up): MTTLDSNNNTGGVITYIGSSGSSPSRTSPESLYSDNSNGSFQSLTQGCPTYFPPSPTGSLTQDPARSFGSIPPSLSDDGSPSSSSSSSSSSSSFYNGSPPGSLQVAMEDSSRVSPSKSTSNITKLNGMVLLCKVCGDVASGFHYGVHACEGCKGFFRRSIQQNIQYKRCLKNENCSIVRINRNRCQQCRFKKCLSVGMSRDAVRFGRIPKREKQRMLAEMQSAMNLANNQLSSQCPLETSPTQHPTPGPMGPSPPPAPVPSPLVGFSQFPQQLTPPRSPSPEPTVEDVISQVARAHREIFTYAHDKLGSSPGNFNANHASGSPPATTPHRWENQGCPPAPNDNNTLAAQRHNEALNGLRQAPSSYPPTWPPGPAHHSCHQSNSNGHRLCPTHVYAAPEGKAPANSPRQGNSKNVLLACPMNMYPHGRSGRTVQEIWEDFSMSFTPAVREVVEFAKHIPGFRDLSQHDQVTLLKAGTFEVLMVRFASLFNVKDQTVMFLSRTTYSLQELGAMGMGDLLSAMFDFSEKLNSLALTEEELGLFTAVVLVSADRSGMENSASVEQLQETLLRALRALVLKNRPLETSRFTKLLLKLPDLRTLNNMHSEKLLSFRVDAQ
HNF4A DNA FP = change in binding of human HNF4 alpha to DNA | 0.3% of 360,000 active | HNF4a-FITC DNA binding, fluorescence polarization, 1 h | P41235 | activity change, % at 10 µM; in the data active = activity change above about 30%, passing the limit was not always enough
CSN deneddyl inh = blocks human CSN-mediated cullin deneddylation; Purified CSN, SCF-Nedd8-OG deneddylation, fluorescence polarization; inhibition, % at 12.5 µM; AID 651999; 0.38% of 360,000 active;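 active = pattern-corrected inhibition above about 35%, with an unprinted fluorescence ratio check between 0.5 and 1.5, limit read from the data, passing the limit was not always enough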;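 note: 0% = enzyme with substrate and 100% = substrate without enzyme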
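Assay system: Purified human Csn5 enzyme expressed in HEK293T cells | Amount: Enzyme 0.24 nM | Measured by: Fluorescence polarization readout | Medium: Tris/NaCl/DTT buffer, pH 7.5 | Compound dosing: One concentration, 12.5 µM, 0.25% DMSO | Times: 90 min incubation of compound, enzyme and substrate at room temperature | Control set: no-enzyme wells high, enzyme-with-substrate wells low | Read-out: % inhibition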
Rev-erbA confirm = confirmation of modulators of human Rev-erb alpha DNA binding | shares compounds with NR1D1 modulator | Rev-erb alpha FITC-DNA binding, fluorescence polarization, 90 min | activation, % at 25 µM | 61% of 3,000 active | AID 1259319;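 active = activation at or above a set limit, or at least 3 SD above the negative control mean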;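 note: 0% = 35 nM protein with DMSO and 100% = 750 nM protein high control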
RORg DNA counter = affects RORgamma DNA binding in a Rev-erb alpha counter-screen | 8% of 910 active | purified RORgamma protein-FITC-DNA binding, fluorescence polarization | IC50, µM | shares compounds with NR1D1 modulator;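 active = Compounds whose fitted half-maximal concentration for disrupting protein-DNA binding is below 10 micromolar; the record names Rev-erb in its text, so the target is in doubt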
Active calls of the source: *; i = inactive; · = no result given. Compounds with a hit are over-represented: about 1.5% of the library has one in this group of screens.

SMILES	aDG glyco act	NR1D1 modulator	HNF4A DNA FP	CSN deneddyl inh	Rev-erbA confirm	others
CC(C)C[C@H]1COc2ccc(Cl)cc2S(=O)(=O)N1Cc1cn(Cc2ccc(C(F)(F)F)cc2)nn1	·	4	·	·	·
COc1ccc(-c2noc(-c3ccc(Br)o3)n2)cc1OC	0	0	-1	4	·
Cc1cc(NS(=O)(=O)c2ccc(NC(=O)CSc3nc4ncc(Br)cc4[nH]3)cc2)nc(C)n1	0	-2	-1	5	·
Cc1cc(NCCCOC(C)C)n2c(nc3ccccc32)c1C#N	0	44*	9	52*	16
Cc1cc(Nc2ccccc2)nc(-c2ccccc2O)n1	0	-3	-1	-3	·
COc1ccc(N2CCN(CCCNC(=O)CCc3ccc(F)cc3)CC2)cc1	·	3	·	·	·
OCc1cn(-c2ccccc2)nc1-c1ccc(-c2nn(-c3ccccc3)cc2CO)cc1	0	16*	-1	8	8
C=CCn1c(SCC(=O)Nc2ccccc2-c2ccccc2)nnc1-c1ccccc1	·	-4	·	·	·
Cc1cc(C)c2c(N)c(C(=O)N/N=C/c3cccs3)sc2n1	0	80*	38	11	54*	RORg DNA counter=>40
O=C(NCc1ccc(-c2nc3ccccc3s2)cc1)c1cc2ccccc2o1	0	10	5	-3	·
COc1ccc(C(c2ccc(OC)cc2)N2CCN(C(=O)c3noc(C)c3[N+](=O)[O-])CC2)cc1	·	-5	·	·	·
COC1=C[C@H](C(=O)NCCNC(C)=O)[C@@]2(C)Cc3ccccc3[C@H]2CC1=O	·	-2	·	·	·
N#C/C(=C\C=C\c1ccccc1)c1nc(-c2ccc3c(c2)OCO3)cs1	0	0	-19	3	·
COC(=O)[C@]12C[C@H](CC(=O)NCCc3ccccc3OC)C(=O)N(CCC3=CCCCC3)C1=C[C@H](C(C)C)O[C@@H]2C1CC1	·	0	·	·	·
C=CCN(Cc1ccc2c(c1)OCO2)C(C#CCCCC)C(C)C (stereo not drawn)	·	-10	·	·	·
Oc1ccccc1-c1nnc(-c2ccc(C(F)(F)F)cc2)o1	0	39*	0	-2	23*
CC(C)CSc1nnc(-c2ccco2)n1C	·	3	·	·	·
CC1CN(C(=O)/C=C/c2ccccc2[N+](=O)[O-])CC(C)O1 (stereo not drawn)	0	18*	5	-1	-4
CCOC(=O)c1cc2c(=O)c3ccccc3oc2nc1C	0	53*	1	2	44*	RORg DNA counter=>40
CC1CCCCC1N(C(=O)c1cc(C2CC2)on1)C1CCCCC1 (stereo not drawn)	·	7	·	·	·
COc1ccc(C(=O)Nc2nc3ccc(S(C)(=O)=O)cc3s2)cc1	0	27*	-1	2	11
Cc1nn2c(N)c(-c3ccccc3)cnc2c1-c1ccccc1	0	19*	-3	-1	3
Cc1sc2nc(SCC(=O)c3ccc(O)c(O)c3)n(C)c(=O)c2c1C	·	-28	·	·	·
COc1c(C)c2c(c(O)c1C/C=C(\C)CCC(=O)OCCN1CCOCC1)C(=O)OC2	·	4	·	·	·
Cc1sc2c(c1C)c(=O)n(-c1ccc(Cl)cc1)c(=O)n2Cc1cc(=O)n2ccccc2n1	0	37*	6	4	27*
SMILES	aDG glyco act	NR1D1 modulator	HNF4A DNA FP	CSN deneddyl inh	Rev-erbA confirm	others
Cc1ccc(OCC(=O)O/N=C(\N)c2ccncc2)cc1C	0	22*	-6	0	-3
O=C(OC12CCCN(C1)/C(=C/c1cccc(Cl)c1)C2)c1ccccc1 (stereo not drawn)	·	-1	·	·	·
COc1ccc(N/C=C(\C=C\C#N)S(=O)(=O)c2ccccc2)cc1	0	22*	1	0	3
CCC(=O)N1CCCC(C)(C(=O)Nc2ccc3scnc3c2)C1 (stereo not drawn)	0	19*	4	-1	3
CCn1c(=NC(=O)C2COc3ccccc3O2)sc2c(OC)ccc(OC)c21 (stereo not drawn)	0	47*	-1	-1	18
Cc1ccc2nc(N3CCN(C)CC3)c(C#N)cc2c1	0	-2	-3	-2	·
CCN1C(=O)/C(=C/C=C2/SCCN2C)SC1=S	0	78*	197	103	148*	RORg DNA counter=i
CCCCNC(=O)CCCn1c(=S)[nH]c2cc3c(cc2c1=O)OCO3	0	-4	1	-1	·
COC(=O)c1ccc2c(=O)n3c(nc2c1)SCC(c1ccccc1)=N3	0	80*	-1	-5	4
COc1ccccc1N1N=C(C(=O)c2ccccc2)C2C(=O)N(c3ccc(Br)cc3)C(=O)C21 (stereo not drawn)	0	29*	48	5	31*	RORg DNA counter=>40
CCCCn1c(-c2ccc(F)c(F)c2)nc2cc3[nH]c(=O)c(C(C)C)nc3cc21	0	18*	18	5	14
CC(C)c1ccc(-c2c(C#N)c(N)nc(SCC(=O)N3CCCCCC3)c2C#N)cc1	·	52*	·	·	9
Cc1cc(Br)cn2c(Cc3ccccc3C(F)(F)F)c(-c3cccc(Cl)c3)nc12	·	24*	·	·	0
Cc1cccc(-c2nnc3sc(-c4ccccc4)nn23)c1	0	82*	-2	-2	135*
COc1cccc(C(=O)Nc2nnc(-c3ccccc3)s2)c1	0	13	4	2	·
CCOC(=O)CSc1nc2cc3c(cc2cc1C#N)OCO3	0	66*	3	-1	36*	RORg DNA counter=>40
Cc1nc(SCc2nc3ccc(F)cc3[nH]2)c2oc3ccccc3c2n1	0	-3	2	7	·
CN(C)c1ccc(-c2nc3ncc(Cl)cc3[nH]2)cc1	·	-5	·	·	·
Cc1cccc(NC(=O)c2cc(NC(=O)c3ccccc3)ccc2N2CCCCC2)c1	0	34*	-1	1	1
Cn1cc(CN2CCCC(C(=O)Nc3cccc(-c4cc5ccccc5[nH]4)c3)C2)cn1 (stereo not drawn)	1	-4	-1	-4	·
N#C/C(C(=O)Oc1ccccc1)=C1/Nc2ccccc2-c2ccccc21	0	44*	3	-4	31*
CCN(CC)C(=O)CN1C(=O)C2CCCCN2C(=O)c2ccccc21 (stereo not drawn)	·	-5	·	·	·
CN(c1ccccc1)c1nc(N2CCCC2)nc(-n2ccnc2)n1	1	10	0	4	·
Cc1cc(Br)c2nc(-c3ccc(F)cc3)c(Cc3cccc(Cl)c3)n2c1	·	29*	·	·	13*
Cc1cc(NC(=O)CSc2ncnc3ccccc23)no1	0	-4	3	-3	·
